Measurements published in ChEMBL document CHEMBL1151753, “New benzylureas as a novel series of potent, nonpeptidic vasopressin V2 receptor agonists” (J Med Chem, 2008).
pEC50, pKi: −log10 of the molar value. Converted amounts (≈) assume the structure as drawn. The source made the active and inactive calls. The rule behind the calls is not given here.

Key:
[1] = target: T1, Vasopressin V2 receptor (Homo sapiens, UniProt P30518); assay: Agonist activity at human vasopressin V2 receptor expressed in HEK293 cells assessed as increase in intracellular cAMP level by CRE-luciferase reporter gene assay; assay type: functional, cell-based
How it was run: (§1)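 HEK293 cells grown to 70-80% confluency, transiently transfected with receptor plus pGL4 CRE-Luc reporter, incubated 24 h at 37 °C/5% CO2, plated at 10000 cells/well, a further 24 h. Compounds in 0.5 log serial dilutions in duplicate, final DMSO 0.1%. Luciferase read by luminescence after 5 h at 37 °C, expressed as % of 100 nM AVP control. 4-parameter logistic fit gave EC50, reported as geometric mean ± SD.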

[2] = tested on: Rattus norvegicus; assay: Antidiuretic effect in Long-Evans Brattleboro rat model assessed as inhibition of urine production at 1 mg/kg, po after 1 hr relative to control; assay type: functional
How it was run: (§2)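 Brattleboro rats (Long-Evans hooded strain lacking circulating AVP, diabetes insipidus model) dosed orally in carboxymethyl cellulose. Voided urine collected and measured over 1 h periods and compared with vehicle-treated animals. At least six animals per group, data as means.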

[3] = Aqueous solubility of the compound; assay type: physicochemical; details: water (aqueous)
[4] = tested on: Rattus norvegicus; assay: Antidiuretic effect in Long-Evans Brattleboro rat model assessed as inhibition of urine production at 1 mg/kg, po after 1 to 2 hrs; assay type: functional, organism-based; parameters: dose 1 mg/kg; how it was run: as §2
[5] = target: Vasopressin V2 receptor (Rattus norvegicus, UniProt Q00788); assay: Agonist activity at rat vasopressin V2 receptor expressed in HEK293 cells assessed as increase in intracellular cAMP level by CRE-luciferase reporter gene assay; assay type: functional, cell-based; how it was run: as §1
[6] = target: T1, Vasopressin V2 receptor; assay: Agonist activity at human vasopressin V2 receptor expressed in HEK293 cells assessed as increase in intracellular cAMP level by CRE-luciferase reporter gene assay relative to arginine vasopressin; assay type: functional, cell-based; how it was run: as §1
[7] = target: Vasopressin V1a receptor (Homo sapiens) (UniProt P37288); assay: Agonist activity at human vasopressin V1a receptor upto 10 uM by reporter gene assay; assay type: functional; how it was run: as §1
[8] = target: T2, Vasopressin V1b receptor (Homo sapiens) (UniProt P47901); assay: Agonist activity at human vasopressin V1b receptor upto 10 uM by reporter gene assay; assay type: functional; how it was run: as §1
T2 sequence (whole entry): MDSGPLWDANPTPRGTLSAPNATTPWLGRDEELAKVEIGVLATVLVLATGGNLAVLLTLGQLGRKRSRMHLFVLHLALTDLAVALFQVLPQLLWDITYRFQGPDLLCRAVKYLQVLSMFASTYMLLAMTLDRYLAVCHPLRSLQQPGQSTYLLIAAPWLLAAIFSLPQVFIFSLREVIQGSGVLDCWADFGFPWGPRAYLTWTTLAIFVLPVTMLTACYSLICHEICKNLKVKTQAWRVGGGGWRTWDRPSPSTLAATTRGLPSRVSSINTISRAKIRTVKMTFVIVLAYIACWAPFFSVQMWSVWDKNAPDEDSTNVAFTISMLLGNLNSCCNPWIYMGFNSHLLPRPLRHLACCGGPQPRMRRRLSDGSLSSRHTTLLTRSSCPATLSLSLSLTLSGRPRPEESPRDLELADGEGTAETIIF

[9] = target: T3, Oxytocin receptor (Homo sapiens, UniProt P30559); assay: Binding affinity to oxytocin receptor
T3 sequence (P30559 whole entry): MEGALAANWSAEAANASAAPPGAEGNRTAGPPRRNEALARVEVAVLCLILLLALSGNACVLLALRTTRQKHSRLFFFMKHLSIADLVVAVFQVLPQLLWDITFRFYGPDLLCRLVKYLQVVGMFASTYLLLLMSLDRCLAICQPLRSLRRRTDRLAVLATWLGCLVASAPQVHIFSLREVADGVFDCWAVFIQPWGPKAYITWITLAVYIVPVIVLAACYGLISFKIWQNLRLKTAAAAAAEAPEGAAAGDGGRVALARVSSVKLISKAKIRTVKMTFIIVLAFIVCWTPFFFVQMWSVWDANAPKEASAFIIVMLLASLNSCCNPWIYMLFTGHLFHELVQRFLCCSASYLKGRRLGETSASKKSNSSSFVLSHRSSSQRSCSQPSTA

[10] = target: T1, Vasopressin V2 receptor; assay: Binding affinity to human vasopressin V2 receptor expressed in HEK293 cells by radioligand binding assay; assay type: cell-based
[11] = tested on: Rattus norvegicus; assay: Antidiuretic effect in Long-Evans Brattleboro rat model assessed as inhibition of urine production at 3 mg/kg, po after 2 hrs; assay type: functional, organism-based; parameters: dose 3 mg/kg; how it was run: as §2
[12] = tested on: Rattus norvegicus; assay: Antidiuretic effect in Long-Evans Brattleboro rat model assessed as inhibition of urine production at 1 mg/kg, po in methylcellulose after 5 hrs; assay type: functional, organism-based; parameters: dose 1 mg/kg
[13] = target: Vasopressin V2 receptor (Rattus norvegicus) (UniProt Q00788); assay: Agonist activity at rat vasopressin V2 receptor expressed in HEK293 cells assessed as increase in intracellular cAMP level by CRE-luciferase reporter gene assay relative to arginine vasopressin
Vasopressin V2 receptor (Rattus norvegicus), sequence (Q00788 whole entry, looked up): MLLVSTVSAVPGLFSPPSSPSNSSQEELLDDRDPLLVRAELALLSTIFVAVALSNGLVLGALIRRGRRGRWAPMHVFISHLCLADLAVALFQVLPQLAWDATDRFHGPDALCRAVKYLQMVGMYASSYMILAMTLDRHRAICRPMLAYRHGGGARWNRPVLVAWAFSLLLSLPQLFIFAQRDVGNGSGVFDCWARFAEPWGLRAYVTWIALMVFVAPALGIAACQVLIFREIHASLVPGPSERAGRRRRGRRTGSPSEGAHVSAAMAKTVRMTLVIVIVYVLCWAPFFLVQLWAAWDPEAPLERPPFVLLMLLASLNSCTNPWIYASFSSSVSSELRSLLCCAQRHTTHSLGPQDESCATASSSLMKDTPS

Vasopressin V2 receptor (Rattus norvegicus, UniProt Q00788), sequence (Q00788 whole entry): as the sequence (Q00788 whole entry, looked up) above
T1 sequence (P30518 whole entry): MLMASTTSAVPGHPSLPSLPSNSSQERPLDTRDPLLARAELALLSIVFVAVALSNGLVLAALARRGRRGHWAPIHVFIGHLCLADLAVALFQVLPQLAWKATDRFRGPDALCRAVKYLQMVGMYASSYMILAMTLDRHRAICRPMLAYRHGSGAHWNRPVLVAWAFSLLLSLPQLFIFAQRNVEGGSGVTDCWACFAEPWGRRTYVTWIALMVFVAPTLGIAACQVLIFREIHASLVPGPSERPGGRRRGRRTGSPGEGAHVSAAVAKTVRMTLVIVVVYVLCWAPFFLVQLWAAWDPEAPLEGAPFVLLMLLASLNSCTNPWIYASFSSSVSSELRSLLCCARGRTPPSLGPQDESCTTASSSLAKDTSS
Vasopressin V1a receptor (Homo sapiens), sequence (P37288 whole entry, looked up): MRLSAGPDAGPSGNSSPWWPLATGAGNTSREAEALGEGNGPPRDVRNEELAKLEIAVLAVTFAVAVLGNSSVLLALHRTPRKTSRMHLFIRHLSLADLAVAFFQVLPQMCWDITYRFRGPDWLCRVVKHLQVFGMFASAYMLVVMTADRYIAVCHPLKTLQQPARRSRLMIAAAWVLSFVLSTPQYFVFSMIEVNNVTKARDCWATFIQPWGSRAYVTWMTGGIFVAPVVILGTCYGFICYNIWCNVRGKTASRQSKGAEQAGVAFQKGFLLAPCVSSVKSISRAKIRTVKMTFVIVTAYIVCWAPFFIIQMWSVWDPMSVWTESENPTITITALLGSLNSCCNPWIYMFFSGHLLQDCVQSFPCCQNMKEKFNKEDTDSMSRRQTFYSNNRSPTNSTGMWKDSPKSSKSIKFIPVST

`Cc1cc(C(=O)N2CCCCc3ccccc32)ccc1CNC(=O)NCC(=O)O` gave a pEC50 [1] of 6.74.
With `Cc1cc(C(=O)N2CCCCc3ccccc32)ccc1CNC(=O)NCC(=O)OC(C)(C)C` the pEC50 [1] was 6.92.
For `Cc1cc(C(=O)N2CCCCc3ccccc32)ccc1CNC(=O)N1CCC[C@H]1C(=S)N(C)C`, the pEC50 [1] was 8.49.
`O=C(NCc1ccc(C(=O)N2CCCCc3ccccc32)c(F)c1)Nc1c(F)cccc1F` gave a pEC50 [1] of 6.74.
`Cc1cc(C(=O)N2CCCCc3ccccc32)ccc1CNC(=O)Nc1ccc[nH]c1=O` gave a pEC50 [1] of 6.85.
`Cc1cc(C(=O)N2CCCCc3ccccc32)ccc1CNC(=O)NCC(N)=O` gave a pEC50 [1] of 6.68.
`Cc1cc(C(=O)N2CCCCc3ccccc32)ccc1CNC(=O)N1CCC[C@H]1C(=O)OC(C)(C)C` gave a pEC50 [1] of 6.41.
`Cc1cc(C(=O)N2CCCCc3ccccc32)ccc1CNC(=O)NCC(=O)N(C)C` showed a pEC50 [1] of 7.24, an inhibition in vivo at 1 mg/kg [2] of 82% and a solubility [3] of 177 µg/mL (≈ 419 µM). The Activity [4] was “Active” and the pEC50 [5] was 7.30.
`Cc1cc(C(=O)N2CCc3ccccc3-c3ccccc32)ccc1CNC(=O)N1CCC[C@H]1C(=O)N(C)C` showed a pEC50 [1] of 7.08.
In the case of `CCO[C@@H]1C[C@@H](C(=O)N(C)C)N(C(=O)NCc2ccc(C(=O)N3CCCCc4ccccc43)cc2C)C1`, the pEC50 [1] was 8.37, the inhibition in vivo at 1 mg/kg [2] was 60% and the pEC50 [5] was 7.82.
`Cc1cc(C(=O)N2CCCCc3ccccc32)ccc1CNC(=O)N1C[C@H](O)C[C@H]1C(=O)N(C)C` showed a pEC50 [1] of 8.64, an inhibition in vivo at 1 mg/kg [2] of 68% and a pEC50 [5] of 7.39.
In the case of `COC1(OC)C[C@@H](C(=O)N(C)C)N(C(=O)NCc2ccc(C(=O)N3CCCCc4ccccc43)cc2C)C1`, the pEC50 [1] was 7.70.
`COC(=O)[C@@H]1CCCN1C(=O)NCc1ccc(C(=O)N2CCCCc3ccccc32)cc1C` gave a pEC50 [1] of 7.00.
`Cc1cc(C(=O)N2CCCCc3ccccc32)ccc1CNC(=O)NCC(=O)NCc1ccccc1` gave a pEC50 [1] of 6.57.
`Cc1cc(C(=O)N2CCCCc3ccccc32)ccc1CNC(=O)N1CCC[C@H]1C(=O)O` gave a pEC50 [1] of 6.17.
For `Cc1cc(C(=O)N2CCCCc3ccccc32)ccc1CNC(=O)N1CC(=O)C[C@H]1C(=O)N(C)C`, the pEC50 [1] was 7.57.
`Cc1cc(C(=O)N2CCCCc3ccccc32)ccc1CNC(=O)N1CCC[C@H]1C(=O)N(C)C` [FEDOVAPAGON] showed a pEC50 [1] of 7.62, an inhibition in vivo at 1 mg/kg [2] of 81% and an Efficacy [6] of 100%. The Activity [7] was “inactive”, the Activity [8] was “inactive” and the pKi [9] was under 5.00. For the same compound, the pKi [10] was 5.70, the Activity [11] was “Active” and the pEC50 [5] was 6.82.
In the case of `Cc1cc(C(=O)N2CCCCc3ccccc32)ccc1CNC(=O)NCC(=O)OC(C)C`, the pEC50 [1] was 6.85.
For `Cc1cc(C(=O)N2CCCCc3ccccc32)ccc1CNC(=O)N1CCC[C@@H]1C(=O)N(C)C`, the pEC50 [1] was 6.42.
For `O=C(NCc1ccc(C(=O)N2CCCCc3ccccc32)c(Cl)c1)Nc1c(F)cccc1F`, the pEC50 [1] was 7.40.
In the case of `Cc1cc(C(=O)N2CCCC(O)c3ccccc32)ccc1CNC(=O)N1CCC[C@H]1C(=O)N(C)C` (stereo partly specified), the pEC50 [1] was 6.64.
`COC(=O)CNC(=O)NCc1ccc(C(=O)N2CCCCc3ccccc32)cc1C` showed a pEC50 [1] of 7.43.
For `Cc1cc(C(=O)N2CCCCc3ccccc32)ccc1CNC(=O)N1CCC[C@H]1C(=O)OC(C)C`, the pEC50 [1] was 6.02.
For `CCN(CC)C(=O)[C@@H]1CCCN1C(=O)NCc1ccc(C(=O)N2CCCCc3ccccc32)cc1C`, the pEC50 [1] was 6.46.
`Cc1cc(C(=O)N2CCCCc3ccccc32)ccc1CNC(=O)NCC(=O)N1CCCCC1` gave a pEC50 [1] of 6.82.
For `Cc1cc(C(=O)N2CCCCc3ccccc32)ccc1CNC(=O)N1CC(F)(F)C[C@H]1C(=O)N(C)C`, the pEC50 [1] was 7.30.
Work on `Cc1cc(C(=O)N2CCCCc3ccccc32)ccc1CNC(=O)Nc1ccccc1` yielded a pEC50 [1] of 6.89.
Work on `CO[C@@H]1C[C@@H](C(=O)N(C)C)N(C(=O)NCc2ccc(C(=O)N3CCCCc4ccccc43)cc2C)C1` yielded a pEC50 [1] of 8.33, an inhibition in vivo at 1 mg/kg [2] of 84% and a pEC50 [5] of 7.19.
For `Cc1cc(C(=O)N2CCCC(F)(F)c3ccccc32)ccc1CNC(=O)N1CCC[C@H]1C(=O)N(C)C`, the pEC50 [1] was 5.77.
For `Cc1cc(C(=O)N2CCCCc3ccccc32)ccc1CNC(=O)N1C[C@H](OC(C)(C)C)C[C@H]1C(=O)N(C)C`, the pEC50 [1] was 7.34.
For `Cc1cc(C(=O)N2CCCCc3ccccc32)ccc1CNC(=O)NCC(=O)N1CCCC1`, the pEC50 [1] was 7.00.
For `Cc1cc(C(=O)N2CCCCc3ccccc32)ccc1CNC(=O)NCC(=O)OCc1ccccc1`, the pEC50 [1] was 6.14.
`Cc1cc(C(=O)N2CCCCc3ccccc32)ccc1CNC(=O)NCC(=O)Oc1ccccc1` showed a pEC50 [1] of 6.09.
`Cc1cc(C(=O)N2Cc3cccn3Cc3ccccc32)ccc1CNC(=O)N1CCC[C@H]1C(=O)N(C)C` showed a pEC50 [1] of 6.92.
Compound `Cc1cc(C(=O)N2CCCC(C)c3ccccc32)ccc1CNC(=O)N1CCC[C@H]1C(=O)N(C)C` (stereo partly specified) has a pEC50 [1] of 6.66.
Compound `CCOC(=O)CNC(=O)NCc1ccc(C(=O)N2CCCCc3ccccc32)cc1C` has a pEC50 [1] of 6.85.
`Cc1ccn(-c2ccc(C(=O)N3Cc4cccn4Cc4ccccc43)c(Cl)c2)n1` showed a pEC50 [1] of over 9.00.
For `Cc1cc(C(=O)N2CCCCc3ccccc32)ccc1CNC(=O)Nc1c(F)cccc1F`, the pEC50 [1] was 8.68, the inhibition in vivo at 1 mg/kg [2] was 0% and the Activity [12] was “inactive”. It also gave a pKi [9] of under 5.00, a pKi [10] of 6.70 and a pEC50 [5] of 7.89.
Compound `Cc1cc(C(=O)N2CCCCc3ccccc32)ccc1CNC(=O)Nc1ccccc1F` has a pEC50 [1] of 7.52.
With `CCc1cc(C(=O)N2CCCCc3ccccc32)ccc1CNC(=O)Nc1c(F)cccc1F` the pEC50 [1] was 8.00.
`COc1cc(CNC(=O)Nc2c(F)cccc2F)ccc1C(=O)N1CCCCc2ccccc21` gave a pEC50 [1] of 6.96.
For `Cc1cc(C(=O)N2CCCOc3ccccc32)ccc1CNC(=O)N1CCC[C@H]1C(=O)N(C)C`, the pEC50 [1] was 6.00.
In the case of `Cc1cc(C(=O)N2CCCCc3ccccc32)cc(C)c1CNC(=O)Nc1c(F)cccc1F`, the pEC50 [1] was 7.09.
For `Cc1cc(C(=O)N2CCCCc3ccccc32)ccc1CNC(=O)N1C[C@H](OCc2ccccc2)C[C@H]1C(=O)N(C)C`, the pEC50 [1] was 8.00.
`Cc1cc(C(=O)N2CCc3cccn3-c3ccccc32)ccc1CNC(=O)N1CCC[C@H]1C(=O)N(C)C` showed a pEC50 [1] of 6.85.
For `O=C(NCc1ccc(C(=O)N2CCCCc3ccccc32)cc1)Nc1c(F)cccc1F`, the pEC50 [1] was 7.33, the pKi [9] was under 5.00 and the Activity [13] was 30%.
